In ChEMBL document CHEMBL1125116 (J Med Chem, 1990):

Assays:
Rattus norvegicus [1] = assay: Biodistribution of [125I]IBF in striatum was determined in rats 30 minutes after intraveneous injection; format: ADME, organism-based; details: in vivo, iv, 0.5 h
Outline: (§1)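 Male Sprague–Dawley rats (225–300 g) with free access to food and water were anesthetized with halothane. Each received 0.2 mL saline containing 8–10 μCi [125I]IBF into the femoral vein and was killed by cardiac excision under halothane at set times. Organs were weighed and gamma-counted, and uptake was calculated against diluted aliquots of the injected dose.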

Rattus norvegicus [2] = assay: Biodistribution of [125I]IBF in brain/blood was determined in rats 120 minutes after intraveneous injection; format: ADME, organism-based; details: in vivo, iv, 2 h
Rattus norvegicus [3] = assay: Biodistribution of [125I]IBF in brain was determined in rats 2 minutes after intraveneous injection; format: ADME, organism-based; details: in vivo, iv
Outline: (§2)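 Male Sprague–Dawley rats (225–300 g) with free access to food and water. Under halothane anesthesia they received [125I]IBF (8–10 μCi in 0.2 mL saline) into the femoral vein. Rats were killed by cardiac excision under halothane at the stated time. Organs were weighed and gamma-counted, and % dose/organ was taken against diluted aliquots of the injectate. Blood was assumed to be 7% of body weight and muscle 40%.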

Rattus norvegicus [4] = assay: Biodistribution of [125I]IBF in heart was determined in rats 15 minutes after intraveneous injection; format: ADME, organism-based; details: in vivo, iv, 0.25 h; outline: as §2
Rattus norvegicus [5] = assay: Biodistribution of [125I]IBF in brain/blood was determined in rats 30 minutes after intraveneous injection; format: ADME, organism-based; details: in vivo, iv, 0.5 h
Rattus norvegicus [6] = assay: Biodistribution of [125I]IBF in brain was determined in rats 60 minutes after intraveneous injection; format: ADME, organism-based; details: in vivo, iv, 1 h; outline: as §2
Rattus norvegicus [7] = assay: Biodistribution of [125I]IBF in thyroid was determined in rats 60 minutes after intraveneous injection; format: ADME, organism-based, Thyroid gland; details: in vivo, iv, 1 h; outline: as §1
Rattus norvegicus [8] = assay: Biodistribution of [125I]IBF in spleen was determined in rats 60 minutes after intraveneous injection; format: ADME, organism-based; details: in vivo, iv, 1 h; outline: as §2
Rattus norvegicus [9] = assay: Biodistribution of [125I]IBF in muscle was determined in rats 2 minutes after intraveneous injection; format: ADME, organism-based, Muscle tissue; details: in vivo, iv; outline: as §2
Rattus norvegicus [10] = assay: Biodistribution of [125I]-IBF in skin was determined in rats 60 minutes after intraveneous injection; format: ADME, organism-based, Zone of skin; details: in vivo, iv, 1 h; outline: as §2
Rattus norvegicus [11] = assay: Biodistribution of [125I]IBF in skin was determined in rats 15 minutes after intraveneous injection; format: ADME, organism-based, Zone of skin; details: in vivo, iv, 0.25 h; outline: as §2
Rattus norvegicus [12] = assay: Biodistribution of [125I]IBF in blood was determined in rats 30 minutes after intraveneous injection; format: ADME, organism-based; details: in vivo, iv, 0.5 h; outline: as §2
Rattus norvegicus [13] = assay: Biodistribution of [125I]IBF in heart was determined in rats 2 minutes after intraveneous injection; format: ADME, organism-based; details: in vivo, iv; outline: as §2
[14] = Biodistribution of [125I]IBF in blood was determined in rats 30 minutes after intraveneous injection; details: rat, in vivo, iv, 0.5 h
Rattus norvegicus [15] = assay: Biodistribution of [125I]IBF in spleen was determined in rats 2 minutes after intraveneous injection; format: ADME, organism-based; details: in vivo, iv; outline: as §2
Rattus norvegicus [16] = assay: Biodistribution of [125I]IBF in muscle was determined in rats 60 minutes after intraveneous injection; format: ADME, organism-based, Muscle tissue; details: in vivo, iv, 1 h; outline: as §2
Rattus norvegicus [17] = assay: Biodistribution of [125I]IBF was in skin determined in rats 2 minutes after intraveneous injection; format: ADME, organism-based, Zone of skin; details: in vivo, iv; outline: as §1
Rattus norvegicus [18] = assay: Biodistribution of [125I]IBF in lung was determined in rats 30 minutes after intraveneous injection; format: ADME, organism-based; details: in vivo, iv, 0.5 h; outline: as §2
Rattus norvegicus [19] = assay: Biodistribution of [125I]IBF in spleen was determined in rats 30 minutes after intraveneous injection; format: ADME, organism-based; details: in vivo, iv, 0.5 h; outline: as §2
Rattus norvegicus [20] = assay: Biodistribution of [125I]IBF in muscle was determined in rats 15 minutes after intraveneous injection; format: ADME, organism-based, Muscle tissue; details: in vivo, iv, 0.25 h; outline: as §2
Rattus norvegicus [21] = assay: Biodistribution of [125I]-IBF in blood was determined in rats 60 minutes after intraveneous injection; format: ADME, organism-based; details: in vivo, iv, 1 h; outline: as §2
Rattus norvegicus [22] = assay: Biodistribution of [125I]-IBF in muscle was determined in rats 120 minutes after intraveneous injection; format: ADME, organism-based, Muscle tissue; details: in vivo, iv, 2 h; outline: as §2
Rattus norvegicus [23] = assay: Biodistribution of [125I]IBF in striatum was determined in rats 120 minutes after intraveneous injection; format: ADME, organism-based; details: in vivo, iv, 2 h
Rattus norvegicus [24] = assay: Biodistribution of [125I]IBF in thyroid was determined in rats 120 minutes after intraveneous injection; format: ADME, organism-based, Thyroid gland; details: in vivo, iv, 2 h; outline: as §1
Rattus norvegicus [25] = assay: Biodistribution of [125I]-IBF in heart was determined in rats 60 minutes after intraveneous injection; format: ADME, organism-based; details: in vivo, iv, 1 h; outline: as §2
Rattus norvegicus [26] = assay: Biodistribution of [125I]IBF in liver was determined in rats 2 minutes after intraveneous injection; format: ADME, organism-based; details: in vivo, iv; outline: as §2
Rattus norvegicus [27] = assay: Biodistribution of [125I]IBF in kidney was determined in rats 30 minutes after intraveneous injection; format: ADME, organism-based; details: in vivo, iv, 0.5 h; outline: as §2
Rattus norvegicus [28] = assay: Biodistribution of [125I]IBF in kidney was determined in rats 2 minutes after intraveneous injection; format: ADME, organism-based; details: in vivo, iv; outline: as §2
Rattus norvegicus [29] = assay: Biodistribution of [125I]IBF in spleen was determined in rats 15 minutes after intraveneous injection; format: ADME, organism-based; details: in vivo, iv, 0.25 h; outline: as §2
Rattus norvegicus [30] = assay: Biodistribution of [125I]-IBF in blood was determined in rats 2 minutes after intraveneous injection; format: ADME, organism-based; details: in vivo, iv; outline: as §2

CCN1CCC[C@H]1CNC(=O)c1cc(I)cc2c1OCC2
Dose/organ (Rattus norvegicus [1]): 0.66%
Dose/organ (Rattus norvegicus [2]): 1.53
Dose/organ (Rattus norvegicus [3]): 0.98%
Dose/organ (Rattus norvegicus [4]): 0.2%
Dose/organ (Rattus norvegicus [5]): 2.26
Dose/organ (Rattus norvegicus [6]): 0.17%
Dose/organ (Rattus norvegicus [7]): 0.02%
Dose/organ (Rattus norvegicus [8]): 0.09%
Dose/organ (Rattus norvegicus [9]): 11.25%
Dose/organ (Rattus norvegicus [10]): 2.38%
Dose/organ (Rattus norvegicus [11]): 8.46%
Dose/organ (Rattus norvegicus [12]): 1.26%
Dose/organ (Rattus norvegicus [13]): 0.81%
Dose/organ [14]: 1.26%
Dose/organ (Rattus norvegicus [15]): 0.96%
Dose/organ (Rattus norvegicus [16]): 4.97%
Dose/organ (Rattus norvegicus [17]): 8.54%
Dose/organ (Rattus norvegicus [18]): 0.82%
Dose/organ (Rattus norvegicus [19]): 0.31%
Dose/organ (Rattus norvegicus [20]): 14.36%
Dose/organ (Rattus norvegicus [21]): 0.98%
Dose/organ (Rattus norvegicus [22]): 2.3%
Dose/gram (Rattus norvegicus [23]): 0.444 % dose/g
Dose/organ (Rattus norvegicus [24]): 0.08%
Dose/organ (Rattus norvegicus [25]): 0.05%
Dose/organ (Rattus norvegicus [26]): 16.32%
Dose/organ (Rattus norvegicus [27]): 1.58%
Dose/organ (Rattus norvegicus [28]): 7.58%
Dose/organ (Rattus norvegicus [29]): 0.58%
Dose/organ (Rattus norvegicus [30]): 3.5%
